Measured values taken from ChEMBL document CHEMBL4316643, “Sesquiterpenes from an Eastern African Medicinal Mushroom Belonging to the Genus Sanghuangporus” (J Nat Prod, 2019).
≈ marks a conversion by molar mass, not a printed value. Calls of active or inactive are those of the source. The calls are words filed in the database; no cut-off is given here.

Key:
L929 = test: Cytotoxicity in mouse L929 cells; assay type: functional, cell-based
Method in brief: (§1)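 In vitro cytotoxicity against mouse fibroblast L929 and HeLa-derived KB-3.1 cells; serial dilutions from a starting concentration of 37 μg/mL; IC50 determined.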

KB 3-1 = test: Cytotoxicity in human KB 3.1 cells; assay type: functional, cell-based; method in brief: as §1
Bacillus subtilis = test: Antimicrobial activity against Bacillus subtilis DSM 10 by serial dilution assay; assay type: functional
[1] = test system: Mycolicibacterium smegmatis; test: Antimicrobial activity against Mycobacterium smegmatis DSM 43524 by serial dilution assay; assay type: functional
Micrococcus luteus = test: Antimicrobial activity against Micrococcus luteus DSM 1790 by serial dilution assay; assay type: functional
Mucor hiemalis = test: Antimicrobial activity against Mucor hiemalis DSM 2656 by serial dilution assay; assay type: functional
Method in brief: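 Serial dilution MIC assay in 96-well plates using YM medium for the filamentous fungus; starting concentration 300 μg/mL.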

Staphylococcus aureus = test: Antimicrobial activity against Staphylococcus aureus DSM 346 by serial dilution assay; assay type: functional
[2] = Mus musculus, L929, read-out: IC50
[3] = Homo sapiens, KB 3-1, read-out: IC50

Row | Molecule | IC50 (L929; [2]) | IC50 (KB 3-1; [3]) | MIC (Bacillus subtilis) | MIC [1] | MIC (Micrococcus luteus) | MIC (Mucor hiemalis) | MIC (Staphylococcus aureus) | IC50 (L929; l929) | IC50 (KB 3-1; kb 3-1)
1 | C=C1CCC[C@@](C)(CO)[C@@H]1CCc1ccoc1 | 59.8 µM | 27.8 µM | 75 µg/mL (≈ 320 µM) |  |  |  |  |  | 
2 | CC1=CC[C@H]([C@@](C)(O)[C@@H](O)[C@@H](O)/C=C(\C)C(=O)O)CC1 |  |  | inactive | inactive | inactive | inactive | inactive |  | 
3 | C=C1CCC[C@@](C)(CO)[C@@H]1CC/C(=C/CO)CO |  |  | inactive | inactive | inactive | 50 µg/mL (≈ 197 µM) | inactive | Not Active | Not Active
4 | O=C(O)/C=C/c1ccc(O)cc1 [COUMARIC ACID] |  |  | inactive | inactive | inactive | 50 µg/mL (≈ 305 µM) | inactive | Not Active | Not Active
5 | O=C(O)c1cn(C2CC2)c2cc(N3CCNCC3)c(F)cc2c1=O [CIPROFLOXACIN] |  |  | 3.1 µg/mL (≈ 9.36 µM) |  |  |  |  |  | 
6 | C/C(=C\c1csc(C)n1)[C@@H]1C[C@@H]2O[C@]2(C)CCC[C@H](C)[C@H](O)[C@@H](C)C(=O)C(C)(C)[C@@H](O)CC(=O)O1 [PATUPILONE] | 0.00275 µM | 6.5e-05 µM |  |  |  |  |  |  | 
7 | C=C1CCCC(C)(C)[C@@H]1CC/C(=C/CO)CO | 118 µM | 79.8 µM | 100 µg/mL (≈ 420 µM) | inactive | 100 µg/mL (≈ 420 µM) | 25 µg/mL (≈ 105 µM) | 100 µg/mL (≈ 420 µM) |  | 
8 | NC[C@H]1O[C@H](O[C@H]2[C@H](O)[C@@H](O[C@H]3O[C@H](CO)[C@@H](O)[C@H](N)[C@H]3O)[C@H](N)C[C@@H]2N)[C@H](O)[C@@H](O)[C@@H]1O [KANAMYCIN] |  |  |  | 0.4 µg/mL (≈ 0.826 µM) |  |  |  |  | 
9 | CC1=CC[C@H]([C@@](C)(O)[C@@H](O)C/C=C(\C)C(=O)O)CC1 |  |  | inactive | inactive | inactive | 50 µg/mL (≈ 186 µM) | inactive |  | 
10 | C=C1CCC[C@@](C)(C(=O)O)[C@@H]1CCc1ccoc1 |  | 141 µM | 75 µg/mL (≈ 302 µM) | inactive | inactive | 50 µg/mL (≈ 201 µM) | inactive | Not Active | 
11 | NYSTATIN |  |  |  |  |  | 16.7 µg/mL |  |  | 
12 | C=C([C@H]1CC=C(C)CC1)[C@H](O)[C@@H](O)/C=C(\C)C(=O)O |  | 173 µM | inactive | inactive | inactive | 100 µg/mL (≈ 375 µM) | 100 µg/mL (≈ 375 µM) |  | 
13 | CN(C)[C@@H]1C(O)=C(C(N)=O)C(=O)[C@@]2(O)C(O)=C3C(=O)c4c(O)cccc4[C@@](C)(O)[C@H]3[C@H](O)[C@@H]12 [OXYTETRACYCLINE] |  |  |  |  | 0.4 µg/mL (≈ 0.869 µM) |  | 0.4 µg/mL (≈ 0.869 µM) |  | 
